Laboratory results as given in ChEMBL document CHEMBL1926569, “Novel (E)-1-(4-methyl-2-(alkylamino)thiazol-5-yl)-3-arylprop-2-en-1-ones as potent antimicrobial agents” (2011).

Experiments:
[1] = test system: Aspergillus ochraceus; assay: Antifungal activity against Aspergillus ochraceus after 72 hrs by serial dilution technique
[2] = test system: Penicillium ochrochloron; assay: Antifungal activity against Penicillium ochrochloron ATCC 9112 after 72 hrs by serial dilution technique; format: functional; conditions: ATCC 9112, 72 h
How it was run: (§1)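 Modified microdilution in 96-well plates. Fungi were kept on malt agar at 4 °C. Spores were washed off in sterile 0.85% saline with 0.1% Tween 80. Compounds were dissolved at 1 mg/ml in 5% DMSO with 0.1% Tween 80 and added to malt broth with inoculum. Plates were shaken at 160 rpm for 72 h at 28 °C. Duplicate, repeated three times.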

[3] = test system: Candida albicans; assay: Antifungal activity against Candida albicans isolated from human incubated for 72 hrs followed by serial sub-cultivation for 72 hrs by serial dilution technique; format: functional
How it was run: (§2)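 MFC: material from 72 h malt broth microdilution wells was serially sub-cultured into fresh broth plates and incubated a further 72 h at 28 °C. Fungicidal concentration is taken from growth after sub-culture. Duplicate, repeated three times.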

[4] = test system: Escherichia coli; assay: Antibacterial activity against Escherichia coli ATCC 35210 incubated for 24 hrs followed by serial sub-cultivation for 24 hrs by microdilution; format: functional; conditions: ATCC 35210, 24 h
How it was run: (§3)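 MBC: after the 24 h LB broth microdilution (1.0 × 10⁴ CFU per well, 160 rpm), wells were serially sub-cultured into fresh broth plates and incubated a further 24 h. MBC is the lowest concentration with no visible growth, taken as 99.5% killing of the original inoculum. Duplicate, repeated three times.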

[5] = test system: Listeria monocytogenes; assay: Antibacterial activity against Listeria monocytogenes NCTC 7973 incubated for 24 hrs followed by serial sub-cultivation for 24 hrs by microdilution; format: functional; conditions: NCTC 7973, 24 h
How it was run: as §3

[6] = test system: Trichoderma viride; assay: Antifungal activity against Trichoderma viride IAM 5061 after 72 hrs by serial dilution technique; format: functional; conditions: IAM 5061, 72 h
How it was run: as §1

[7] = test system: Micrococcus flavus; assay: Antibacterial activity against Micrococcus flavus ATCC 10240 incubated for 24 hrs followed by serial sub-cultivation for 24 hrs by microdilution; format: functional; conditions: ATCC 10240, 24 h
How it was run: as §3

[8] = test system: Penicillium ochrochloron; assay: Antifungal activity against Penicillium ochrochloron ATCC 9112 incubated for 72 hrs followed by serial sub-cultivation for 72 hrs by serial dilution technique; format: functional; conditions: ATCC 9112, 72 h
How it was run: as §2

[9] = test system: Trichoderma viride; assay: Ratio of bifonazole to compound for Trichoderma viride IAM 5061; format: functional
[10] = test system: Aspergillus niger; assay: Ratio of bifonazole to compound for Aspergillus niger ATCC 6275; format: functional
[11] = test system: Aspergillus ochraceus; assay: Ratio of ketoconazole to compound for Aspergillus ochraceus ATCC 12066; format: functional
[12] = test system: Aspergillus flavus; assay: Antifungal activity against Aspergillus flavus ATCC 9643 after 72 hrs by serial dilution technique; format: functional; conditions: ATCC 9643, 72 h
How it was run: as §1

[13] = test system: Pseudomonas aeruginosa; assay: Antibacterial activity against Pseudomonas aeruginosa ATCC 27853 incubated for 24 hrs followed by serial sub-cultivation for 24 hrs by microdilution; format: functional; conditions: ATCC 27853, 24 h
How it was run: as §3

[14] = test system: Talaromyces funiculosus; assay: Antifungal activity against Penicillium funiculosum ATCC 36839 incubated for 72 hrs followed by serial sub-cultivation for 72 hrs by serial dilution technique; format: functional; conditions: ATCC 36839, 72 h
How it was run: as §2

[15] = test system: Talaromyces funiculosus; assay: Antifungal activity against Penicillium funiculosum ATCC 36839 after 72 hrs by serial dilution technique; format: functional; conditions: ATCC 36839, 72 h
How it was run: as §1

[16] = test system: Micrococcus flavus; assay: Antibacterial activity against Micrococcus flavus ATCC 10240 after 24 hrs by microdilution method; format: functional; conditions: ATCC 10240, 24 h
How it was run: (§4)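 Broth microdilution in 96-well plates. Bacterial suspensions were adjusted in sterile saline to 1.0 × 10⁵ CFU/ml, prepared daily and kept at 4 °C. Compound was added to LB broth with 1.0 × 10⁴ CFU per well and shaken at 160 rpm for 24 h at […] (so in the source). MIC is the lowest concentration with no visible growth under a binocular microscope. OD655 was also read. Duplicate, repeated three times.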

[17] = test system: Aspergillus ochraceus; assay: Antifungal activity against Aspergillus ochraceus ATCC 12066 incubated for 72 hrs followed by serial sub-cultivation for 72 hrs by serial dilution technique; format: functional; conditions: ATCC 12066, 72 h
How it was run: as §2

[18] = test system: Salmonella typhimurium; assay: Antibacterial activity against Salmonella Typhimurium ATCC 13311 incubated for 24 hrs followed by serial sub-cultivation for 24 hrs by microdilution; format: functional, Salmonella enterica subsp. enterica serovar Typhimurium; conditions: Salmonella enterica, ATCC 13311, 24 h
How it was run: as §3

[19] = test system: Staphylococcus aureus; assay: Antibacterial activity against Staphylococcus aureus ATCC 6538 after 24 hrs by microdilution method; format: functional; conditions: ATCC 6538, 24 h
How it was run: as §4

[20] = test system: Enterococcus faecalis; assay: Antibacterial activity against Enterococcus faecalis isolated from human after 24 hrs by microdilution method; format: functional
How it was run: as §4

[21] = test system: Aspergillus niger; assay: Antifungal activity against Aspergillus niger ATCC 6275 after 72 hrs by serial dilution technique; format: functional; conditions: ATCC 6275, 72 h
How it was run: as §1

[22] = test system: Talaromyces funiculosus; assay: Ratio of bifonazole to compound for Penicillium funiculosum ATCC 36839; format: functional
[23] = test system: Aspergillus niger; assay: Antifungal activity against Aspergillus niger ATCC 6275 incubated for 72 hrs followed by serial sub-cultivation for 72 hrs by serial dilution technique; format: functional; conditions: ATCC 6275, 72 h
How it was run: as §2

[24] = test system: Aspergillus fumigatus; assay: Antifungal activity against Aspergillus fumigatus isolated from human incubated for 72 hrs followed by serial sub-cultivation for 72 hrs by serial dilution technique; format: functional
How it was run: as §2

[25] = test system: Salmonella typhimurium; assay: Antibacterial activity against Salmonella Typhimurium ATCC 13311 after 24 hrs by microdilution method; format: functional, Salmonella enterica subsp. enterica serovar Typhimurium; conditions: Salmonella enterica, ATCC 13311, 24 h
How it was run: as §4

[26] = test system: Listeria monocytogenes; assay: Antibacterial activity against Listeria monocytogenes NCTC 7973 after 24 hrs by microdilution method; format: functional; conditions: NCTC 7973, 24 h
How it was run: as §4

[27] = test system: Enterococcus faecalis; assay: Antibacterial activity against Enterococcus faecalis isolated from human incubated for 24 hrs followed by serial sub-cultivation for 24 hrs by microdilution; format: functional
How it was run: as §3

[28] = test system: Bacillus cereus; assay: Antibacterial activity against clinical isolate of Bacillus cereus after 24 hrs by microdilution method; format: functional
How it was run: as §4

[29] = test system: Aspergillus ochraceus; assay: Ratio of bifonazole to compound for Aspergillus ochraceus ATCC 12066; format: functional
[30] = test system: Aspergillus flavus; assay: Antifungal activity against Aspergillus flavus ATCC 9643 incubated for 72 hrs followed by serial sub-cultivation for 72 hrs by serial dilution technique; format: functional; conditions: ATCC 9643, 72 h
How it was run: as §2

[31] = test system: Escherichia coli; assay: Antibacterial activity against Escherichia coli ATCC 35210 after 24 hrs by microdilution method; format: functional; conditions: ATCC 35210, 24 h
How it was run: as §4

[32] = test system: Penicillium ochrochloron; assay: Ratio of ketoconazole to compound for Penicillium ochrochloron ATCC 9112; format: functional
[33] = test system: Pseudomonas aeruginosa; assay: Ratio of ampicillin MIC to compound MIC for Pseudomonas aeruginosa ATCC 27853; format: functional
[34] = test system: Candida albicans; assay: Ratio of bifonazole to compound for Candida albicans isolated from human; format: functional
[35] = test system: Pseudomonas aeruginosa; assay: Antibacterial activity against Pseudomonas aeruginosa ATCC 27853 after 24 hrs by microdilution method; format: functional; conditions: ATCC 27853, 24 h
How it was run: as §4

[36] = test system: Penicillium ochrochloron; assay: Ratio of bifonazole to compound for Penicillium ochrochloron ATCC 9112; format: functional
[37] = test system: Trichoderma viride; assay: Antifungal activity against Trichoderma viride IAM 5061 incubated for 72 hrs followed by serial sub-cultivation for 72 hrs by serial dilution technique; format: functional; conditions: IAM 5061, 72 h
How it was run: as §2

[38] = test system: Candida albicans; assay: Antifungal activity against Candida albicans isolated from human after 72 hrs by serial dilution technique; format: functional
How it was run: as §1

[39] = test system: Candida albicans; assay: Ratio of ketoconazole to compound for Candida albicans isolated from human; format: functional
[40] = test system: Aspergillus fumigatus; assay: Ratio of ketoconazole to compound for Aspergillus fumigatus isolated from human; format: functional
[41] = test system: Aspergillus ochraceus; assay: Antifungal activity against Aspergillus ochraceus ATCC 12066 after 72 hrs by serial dilution technique; format: functional; conditions: ATCC 12066, 72 h
How it was run: as §1

[42] = test system: Staphylococcus aureus; assay: Antibacterial activity against Staphylococcus aureus ATCC 6538 incubated for 24 hrs followed by serial sub-cultivation for 24 hrs by microdilution method; format: functional; conditions: ATCC 6538, 24 h
How it was run: as §3

[43] = test system: Bacillus cereus; assay: Antibacterial activity against clinical isolate of Bacillus cereus incubated for 24 hrs followed by serial sub-cultivation for 24 hrs by microdilution; format: functional
How it was run: as §3

CCNc1nc(C)c(C(=O)/C=C/c2ccccc2)s1
55.1 µM: MIC [20] | MIC [21]
110 µM: MBC [4] | MBC [5] | MBC [7] | MIC [26] | MBC [42]
36.8 µM: MIC [1] | MIC [2] | MIC [6] | MIC [15] | MIC [25] | MIC [38]
73.5 µM: MFC [3] | MFC [8] | MIC [12] | MBC [13] | MFC [14] | MIC [19] | MFC [23] | MFC [24] | MBC [27] | MIC [28] | MIC [31] | MIC [35] | MFC [37] | MIC [41] | MBC [43]
10: Ratio [9] | Ratio [10] | Ratio [11] | Ratio [22] | Ratio [29] | Ratio [32] | Ratio [33] | Ratio [34] | Ratio [36] | Ratio [39] | Ratio [40]
91.9 µM: MIC [16] | MFC [17] | MBC [18] | MFC [30]

CCNc1nc(C)c(C(=O)/C=C/c2ccc([N+](=O)[O-])cc2)s1
63.1 µM: MIC [2] | MFC [3] | MIC [12] | MBC [13] | MFC [14] | MBC [18] | MFC [23] | MFC [24] | MBC [27] | MIC [28] | MFC [37] | MIC [41]
31.5 µM: MIC [15] | MIC [38]
94.6 µM: MBC [4] | MBC [5] | MBC [7] | MIC [16] | MIC [19] | MIC [26] | MIC [31] | MBC [42] | MBC [43]
78.8 µM: MFC [8] | MFC [17] | MFC [30]
47.3 µM: MIC [1] | MIC [6] | MIC [20] | MIC [21] | MIC [25] | MIC [35]
10: Ratio [9] | Ratio [10] | Ratio [11] | Ratio [22] | Ratio [29] | Ratio [32] | Ratio [33] | Ratio [34] | Ratio [36] | Ratio [39] | Ratio [40]

CCNc1nc(C)c(C(=O)/C=C/c2cccc([N+](=O)[O-])c2)s1
31.5 µM: MIC [15] | MIC [38]
10: Ratio [9] | Ratio [10] | Ratio [11] | Ratio [22] | Ratio [29] | Ratio [32] | Ratio [33] | Ratio [34] | Ratio [36] | Ratio [39] | Ratio [40]
94.6 µM: MBC [5] | MBC [7] | MIC [19] | MIC [26] | MBC [42]
63.1 µM: MIC [1] | MIC [2] | MFC [3] | MIC [12] | MFC [14] | MIC [16] | MBC [18] | MIC [21] | MBC [27] | MIC [31] | MFC [37] | MIC [41] | MBC [43]
78.8 µM: MFC [8] | MFC [17] | MFC [23] | MFC [24] | MFC [30]
78.9 µM: MBC [4] | MBC [13] | MIC [35]
47.3 µM: MIC [6] | MIC [20] | MIC [25] | MIC [28]
